Exocytosis inh – LAMP-1 surface exposure blockers, TALL-104 cells – cell-based, flow cytometry, MLPCN library, primary screen; AID 651702, 2012; TALL-104 LAMP-1 surface exposure; cells stimulated with thapsigargin and PMA; inhibition, % at 10 µM; 0.66% of 360,000 active;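 active means inhibition above about 55%, limit read from the data; inconclusive means no clear call, values can overlap the other calls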
Myeloid diff 2 – induction of myeloid progenitor differentiation, primary screen, cell-based, flow cytometry, MLPCN library. ER-HoxA9 myeloid progenitors, lysozyme-GFP differentiation. calls only at 10 µM. 1% of 360,000 active;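 active means normalized GFP-positive differentiation at or above the plate's own cutoff, the solvent-only control mean plus 3 SD; inconclusive means no clear call, values can overlap the other calls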;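 further: cells exposed to compound for four days before flow analysis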
HNF4A DNA FP – change in binding of human HNF4A to DNA, primary screen, biochemical, fluorescence polarization, FITC-DNA; 1 h; activity change, % at 10 µM; 0.3% of 360,000 active; AID 1224865, 2016; in the data active means activity change above about 30%, passing the limit was not always enough
Cardio protect – cardioprotection against H2O2-induced cell death, primary screen, uHTS, H9c2 cells, ATPLite luminescence; H9c2 cardiomyocytes, H2O2 injury protection, 2 h; protection from H2O2 cell death, % at 20 µM; AID 588492, 2011; 0.63% of 360,000 active;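 active means compounds giving at least 50% protection of heart cells from peroxide-induced death in the single-dose screen, raw or plate-pattern-corrected value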;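 further: 0% = DMSO wells with peroxide and 100% = DMSO wells without peroxide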
SENP1 FRET inh – human SENP1 catalytic domain inhibitors, primary screen, biochemical, FRET, uHTS; Sentrin-specific protease 1 (Homo sapiens), Q9P0U3; recombinant SENP1 catalytic domain, CyPet-SUMO1-YPet FRET cleavage; inhibition, % at 10 µM; 0.21% of 360,000 active;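 active means inhibition at least 30% at 10 µM, raw YFP signal under a set limit, fluorescence ratio 0.5 to 1.5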;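 further: 0% = enzyme with DMSO and 100% = no enzyme wells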
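Controls: no-enzyme wells low, DMSO-plus-enzyme wells high control. Test system: human recombinant His6-tagged SENP1 catalytic domain enzyme. Reagent: SFCypet-SUMO1-SFYpet FRET protein substrate, 25 nM final. Doses: one dose per compound, 10 µM, 0.5% DMSO. Detection: FRET, CFP and YFP emission. Timing: 50 min reaction at room temperature.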
Pemphigus Ab inh – inhibitors of pemphigus antibody binding to DSG3, primary screen, biochemical, bead-based, flow cytometry, scFv-GFP. 0.48% of 310,000 active. binding (percent of control), % at 10 µM. DSG3-coupled beads, scFv-anti-DSG3-GFP binding; stronger effect = lower value;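 active means binding more than 3 SD below its plate's average and above zero; inconclusive means below that plate limit but binding exactly zero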;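 further: hits lower antibody fragment binding to DSG3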
Target sequence (P32926 whole entry, looked up, the tested form may be a part): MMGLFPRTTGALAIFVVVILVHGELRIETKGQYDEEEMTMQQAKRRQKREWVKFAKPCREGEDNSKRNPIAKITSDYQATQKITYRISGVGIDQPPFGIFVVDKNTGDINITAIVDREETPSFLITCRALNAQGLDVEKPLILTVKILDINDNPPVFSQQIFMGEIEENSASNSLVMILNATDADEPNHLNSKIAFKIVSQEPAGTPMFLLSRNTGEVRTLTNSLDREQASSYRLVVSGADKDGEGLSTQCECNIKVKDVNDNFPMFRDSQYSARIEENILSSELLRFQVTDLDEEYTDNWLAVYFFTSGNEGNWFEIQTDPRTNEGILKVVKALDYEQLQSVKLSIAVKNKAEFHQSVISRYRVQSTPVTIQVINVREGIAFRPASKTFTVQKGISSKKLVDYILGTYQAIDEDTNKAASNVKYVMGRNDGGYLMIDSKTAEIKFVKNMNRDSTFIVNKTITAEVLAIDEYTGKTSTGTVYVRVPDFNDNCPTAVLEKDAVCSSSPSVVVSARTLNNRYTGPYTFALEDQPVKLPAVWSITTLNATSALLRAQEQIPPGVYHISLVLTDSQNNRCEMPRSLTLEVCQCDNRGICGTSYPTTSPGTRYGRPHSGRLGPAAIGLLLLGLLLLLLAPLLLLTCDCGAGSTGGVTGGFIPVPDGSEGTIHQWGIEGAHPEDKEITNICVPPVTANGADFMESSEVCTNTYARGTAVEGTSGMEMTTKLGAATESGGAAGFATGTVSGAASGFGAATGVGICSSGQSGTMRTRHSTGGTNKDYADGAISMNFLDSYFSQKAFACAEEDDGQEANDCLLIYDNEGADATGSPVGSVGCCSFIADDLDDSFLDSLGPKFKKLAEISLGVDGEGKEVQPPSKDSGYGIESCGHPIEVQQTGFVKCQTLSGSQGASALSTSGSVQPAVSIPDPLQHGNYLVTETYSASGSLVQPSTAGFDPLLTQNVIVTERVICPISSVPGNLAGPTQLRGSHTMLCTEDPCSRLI
The depositor's hits bear a star; i = inactive; ? = inconclusive; . = not tested or not shown; + = active, no number. Shown are actives, neighbours in structure and some others; about 3% of the full set was active somewhere.

SMILES | Exocytosis inh | Myeloid diff 2 | HNF4A DNA FP | Cardio protect | SENP1 FRET inh | Pemphigus Ab inh
COc1cc(OC)c(NC(=O)c2ccco2)cc1Cl | 1 | i | -2 | 2 | 1 | 103
C#CCOCCOCCOCCNc1nc(N2CCN(C(=O)[C@H](CCCCN)n3cc([C@@H](N)CO)nn3)CC2)nc(N2CCN(C(=O)[C@H](Cc3ccc(O)cc3)n3cc([C@@H](N)CC(C)C)nn3)CC2)n1 | 68* | i | 2 | 4 | 3 | 110
Cc1ccc(NCc2ccc(O)c3ncccc23)cc1 | 1 | i | 0 | 82* | 1 | 100
O=C(CSc1ccccc1)N1CCN(c2ccc(F)cc2)CC1 | -10 | i | 1 | -2 | 1 | 110
CCc1cc(CNC(=O)C2CCC(=O)N(CCc3ccc(OC)cc3)C2)on1 (centres undefined) | 2 | i | 39* | 1 | 0 | 112
CCOc1ccc(N2CC(C(=O)OC)CC2=O)cc1 (centres undefined) | 2 | i | 50* | -8 | -2 | 106
O=C1OCCN1C(=O)[C@H]1[C@H](c2ccc([N+](=O)[O-])cc2)C(c2cccc(Cl)c2)=NN1c1ccc(Br)cc1 | 0 | i | 0 | 51* | -6 | 95
COc1ccc(-c2cc(-c3ccc(O)cc3)nc(N)c2C#N)cc1OC | -1 | i | 0 | 56* | -6 | 100
COc1ccc(OC)c(NC(=O)c2nnn(CCc3ccccc3)c2N)c1 | 5 | i | 2 | -11 | 3 | 97
COc1ccc(-c2oc3ccc(N4CCOCC4)cc3c2C#CCO)cc1 | -2 | i | 1 | 20 | -5 | 110
N#Cc1cccc2c1-c1ccccc1/C2=N/NC(N)=S | 10 | i | 6 | 16 | 4 | 91
CCOC(=O)C1=C(C)NC(=O)NC1c1cc(Br)c(O)c(OC)c1 (centres undefined) | 2 | i | 2 | -4 | 25 | 76*
Cc1cc(NC(=O)Cc2ccc(Br)cc2)no1 | 1 | i | -1 | 1 | -1 | 98
CN(C(=O)c1cccc(NC(=O)Cc2cccc(NC(=O)C3CCN(C(=O)C4CCCC4)CC3)c2)c1)C1CC1 | -2 | i | -1 | -7 | 2 | 96
COC(=O)CSc1nnc(C)n1-c1cccc(OC)c1 | 2 | i | -3 | -5 | 0 | .
O=[N+]([O-])c1cccc(Nc2c([N+](=O)[O-])ccc3nonc23)c1 | -10 | + | 0 | -12 | 5 | 89
Cn1c(N)c(C(=O)COC(=O)COc2cc(Cl)c(Cl)cc2Cl)c(=O)n(C)c1=O | 2 | i | 1 | 0 | 7 | .
N#C/C(=C(/O)COc1ccccc1)c1nc2ccccc2s1 | 2 | i | -4 | -20 | 2 | 93
CN(CC(=O)Nc1cccc(F)c1)C(=O)CCc1nc2ccccc2c(=O)[nH]1 | -2 | i | -2 | 65* | -6 | 100
Cc1ccc2nccc(C(=O)N3CCCC(Nc4ccc(C)c(C)c4)C3)c2c1 (centres undefined) | 17 | i | 2 | 2 | 2 | 109
Cc1ccccc1NC(=O)Cc1nnc(N)s1 | 2 | i | 3 | 6 | 0 | .
COc1ccc(N2C(=O)CC(Sc3nnnn3-c3ccc(F)cc3)C2=O)cc1 (centres undefined) | 25 | i | -6 | -27 | 3 | 95
Cc1ccc(S(=O)(=O)C(C#N)c2nc3ccccc3nc2N2CCCC2)cc1 (centres undefined) | 2 | + | 1 | 32 | -18 | 148
Cc1noc(C)c1Cn1nc(C(=O)O)c2ccccc2c1=O | 3 | i | 1 | 64* | 0 | 103
O=C(CN1CCCCC1)Nc1nc(-c2ccc(F)c(F)c2)cs1 | 33 | i | 3 | 55* | 0 | .
SMILES | Exocytosis inh | Myeloid diff 2 | HNF4A DNA FP | Cardio protect | SENP1 FRET inh | Pemphigus Ab inh
COC(=O)c1ccc2c(c1)C(C)(C)C(/C=C/c1ccccc1O)=[N+]2C | 32 | . | 37* | -19 | -2 | 105
Cc1cc(-c2ccc(N3CCOCC3)cc2)nc2ccccc12 | -6 | + | -13 | -20 | -80 | .
O=S(=O)(c1ccccc1)N1CCN(c2cc(-c3ccccc3)nc3ncnn23)CC1 | 0 | + | 3 | -15 | 2 | 103
O=C1CSC(c2ccc(Cl)cc2)N1Nc1nc(N2CCOCC2)nc(N2CCOCC2)n1 (centres undefined) | -6 | i | 1 | -6 | 3 | 101
O=C(Oc1ccccc1)N1CCN(C(=O)c2ccco2)CC1 | -2 | i | 0 | 6 | 0 | 95
Cc1ccc(NC(=O)c2cc(S(=O)(=O)N3CCCC3)cn2C)cc1C | -4 | i | 3 | -9 | 3 | 18*
CN(C)Cc1c(C(=O)N/N=C/c2cccc3ccccc23)nnn1-c1nonc1N | 4 | ? | 4 | 2 | 3 | 56*
CNc1ccc(C(=O)N2CCN(S(=O)(=O)c3ccc4c(c3)OCCCO4)CC2)cc1[N+](=O)[O-] | -7 | + | 0 | 4 | 4 | .
O=C(N/N=C\c1ccccn1)C1COc2cc3ccccc3cc2O1 (centres undefined) | 1 | i | 1 | 86* | 1 | 105
COC(=O)c1ccc(C)c(NC(=O)CCSc2ccc(Cl)cc2)c1 | -1 | i | 95* | -2 | -3 | .
Cc1cc(-c2csc(NC(=O)c3ccc(=O)[nH]c3)n2)c(C)n1Cc1ccco1 | -2 | i | -53 | 0 | -6 | 82*
CCCN1C(=O)/C(=C/c2ccc(C)o2)SC1=Nc1ccc(OCC)cc1 | 70* | i | 2 | -16 | -4 | 103
COc1cc(OC)cc(-c2c(-c3cccs3)c3cc(-c4ccc(OCc5ccccc5)cc4)ccc3n2C)c1 | 0 | i | 17 | -6 | -10 | .
COc1ccc(NS(=O)(=O)c2cc([N+](=O)[O-])ccc2NN=Cc2ccccc2OCC(=O)O)cc1 | 4 | i | 2 | -3 | -22 | 101
COc1cccc(NC(=O)N2CCC(NC(=O)C3CCCCC3)CC2)c1 | 20 | . | 3 | 0 | 1 | .
O=C(CS(=O)(=O)c1c[nH]c2ccccc12)N1CCc2ccccc21 | 0 | i | 1 | 10 | 0 | 103
CC(=O)Nc1cccc(-c2cc(NC(C)=O)c3ncc(-c4cccc(C(F)(F)F)c4)n3c2)c1 | 17 | i | 12 | 14 | -4 | .

From PubChem
